Source: PubChem BioAssay
KCNQ1 inh: inhibitors of human KCNQ1 channel, primary screen, cell-based, thallium flux, high-throughput | 310,000 tested, 1.3% active | CHO-K1 KCNQ1, FluxOR thallium flux fluorescence; active compounds read high | Potassium voltage-gated channel subfamily KQT member 1 (Homo sapiens), P51787 | B-score at 10 µM;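 active = compounds whose thallium flux B-score, printed positive for inhibition, exceeds three library SD while starting fluorescence stays within three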;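 also: channel opened by potassium depolarization with thallium stimulus after 20 min compound exposure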
KCNK9 inh: KCNK9 potassium channel inhibitors, primary screen, HEK293 cells, thallium flux; FluxOR thallium flux fluorescence; active compounds read low; B-score at 10 µM; 310,000 tested, 1.2% active;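 active = ratio B-score over 3 SD below the library mean, with starting fluorescence within 5 SD of its mean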;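 also: negative B-score means less thallium flux so channel inhibition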
KCNK3 block: human KCNK3 channel inhibitors, primary screen, CHO cells, FluxOR thallium flux, B-score. Potassium channel subfamily K member 3 (Homo sapiens), O14649. FluxOR fluorescence; active compounds read low. B-score at 10 µM. 340,000 tested, 0.84% active;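 active = B-score under library mean minus 4 SD, starting fluorescence ratio at most library mean plus 5 SD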;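 also: more negative B-score means stronger inhibition of thallium flux through KCNK3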
hERG rescue: hERG rescue from dofetilide block, primary screen, cell-based, CHO-hERG, FluxOR thallium flux, dofetilide IC70; Voltage-gated inwardly rectifying potassium channel KCNH2 (Homo sapiens), Q12809; dofetilide IC70 present; activation (rescue from dofetilide block), less the hit threshold, % at 10 µM; 310,000 tested, 0.51% active; AID 1511, 2009;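 active = activation above the mean of controls blocked by dofetilide plus 5 SD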;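 also: thallium influx through hERG after potassium depolarization seen as dye fluorescence rise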
Target sequence (Q12809 whole entry, looked up): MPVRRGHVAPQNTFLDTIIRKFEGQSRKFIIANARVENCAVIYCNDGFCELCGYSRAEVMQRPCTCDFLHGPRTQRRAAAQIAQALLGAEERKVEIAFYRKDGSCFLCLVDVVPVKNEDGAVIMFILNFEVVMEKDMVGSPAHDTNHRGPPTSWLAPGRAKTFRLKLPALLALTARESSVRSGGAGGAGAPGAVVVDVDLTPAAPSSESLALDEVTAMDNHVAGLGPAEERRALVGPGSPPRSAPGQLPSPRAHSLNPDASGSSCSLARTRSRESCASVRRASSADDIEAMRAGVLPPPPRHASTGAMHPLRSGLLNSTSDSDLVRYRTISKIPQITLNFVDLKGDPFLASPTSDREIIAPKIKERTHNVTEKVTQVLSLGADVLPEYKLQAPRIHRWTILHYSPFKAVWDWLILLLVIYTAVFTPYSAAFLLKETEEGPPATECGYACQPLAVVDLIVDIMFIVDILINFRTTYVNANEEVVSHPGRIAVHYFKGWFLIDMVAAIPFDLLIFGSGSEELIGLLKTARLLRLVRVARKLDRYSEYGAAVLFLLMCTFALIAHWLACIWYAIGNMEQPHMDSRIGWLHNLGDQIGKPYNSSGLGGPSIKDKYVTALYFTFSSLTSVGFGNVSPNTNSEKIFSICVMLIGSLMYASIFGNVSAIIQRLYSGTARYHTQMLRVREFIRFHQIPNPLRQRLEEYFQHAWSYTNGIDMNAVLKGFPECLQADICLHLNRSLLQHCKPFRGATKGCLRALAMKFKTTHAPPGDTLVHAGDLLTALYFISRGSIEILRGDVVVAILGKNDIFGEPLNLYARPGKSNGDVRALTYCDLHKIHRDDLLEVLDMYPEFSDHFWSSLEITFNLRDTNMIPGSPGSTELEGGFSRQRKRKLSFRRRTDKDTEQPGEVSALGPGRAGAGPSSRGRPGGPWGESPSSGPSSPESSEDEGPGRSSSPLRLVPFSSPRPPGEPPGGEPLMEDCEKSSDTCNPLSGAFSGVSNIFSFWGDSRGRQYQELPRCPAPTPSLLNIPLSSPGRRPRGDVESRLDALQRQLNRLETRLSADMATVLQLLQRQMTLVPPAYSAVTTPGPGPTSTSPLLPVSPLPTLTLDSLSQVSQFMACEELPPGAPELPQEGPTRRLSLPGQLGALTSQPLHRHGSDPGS
KCNQ1 pot: potentiators or activators of KCNQ1 channel, primary screen, cell-based, thallium flux, high-throughput; Potassium voltage-gated channel subfamily KQT member 1 (Homo sapiens), P51787; CHO-K1 KCNQ1, thallium flux FluxOR fluorescence; active compounds read high; B-score at 10 µM; 310,000 tested, 0.35% active; AID 2648, 2010;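 active = fluorescence ratio B-score, a plate-corrected score, at least three library SD, with initial intensity B-score within 5 SD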
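System: CHO-K1 cells stably expressing KCNQ1 / Medium: assay buffer for compound exposure, DMSO matched across wells / Reagent: thallium- and potassium-containing depolarizing buffer / Compound: one concentration, matched DMSO / Incubation: 20 min compound pretreatment at room temperature / Measured by: kinetic FluxOR fluorescence, 10 s baseline plus 110 s post-stimulus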
KCNK9 inh conf: KCNK9 potassium channel inhibitors, confirmation, HEK293 cells, thallium flux, duplicate; shares compounds with KCNK9 inh; FluxOR thallium flux fluorescence; inhibition, % at 10 µM; 4,900 tested, 43% active;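 active = thallium signal inhibited by more than 5 SD of the compound-free buffer control wells, on both duplicate plates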;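 also: 0% = assay buffer control wells without compound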
Kir21 sel: mouse Kir2.1 channel inhibition, confirmation, selectivity assay for KCNK9 modulator project, cell-based, HEK293, thallium flux; shares compounds with KCNK9 inh; inhibition, % at 10 µM; Kir2.1 cells, FluxOR thallium flux fluorescence; AID 492993, 2010; 4,900 tested, 4% active;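 active = thallium signal drop more than 5 SD beyond the mean of the no-compound control wells, seen in both duplicate plates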;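 also: signal is fluorescence rise after thallium addition divided by baseline fluorescence; plate controls were assay buffer only for no effect and full block by chlorpromazine control for full effect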
KCNK9 uninduced: thallium flux in non-induced HEK293 cells, confirmation, counter-screen for KCNK9 inhibitor project, cell-based, second counter screen, non-induced KCNK9-HEK293. shares compounds with KCNK9 inh. FluxOR thallium flux. inhibition, % at 10 µM. 4,900 tested, 40% active;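 active = thallium signal drop beyond 5 SD of the untreated control mean, on both duplicate plates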;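 also: plate controls were buffer only IC0 wells for no effect and SID17386958 at its maximal inhibitory level for full effect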
KCNK3 inh conf: retest of human KCNK3 channel inhibitors, confirmation, CHO cells, FluxOR thallium flux, triplicate | shares compounds with KCNK3 block | FluxOR fluorescence; 0% buffer, 100% carvedilol maximal block | ratio percent of control, % at 10 µM | 2,400 tested, 99% active | AID 651638, 2012;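 active = ratio percent of control, averaged over triplicates, above buffer control mean plus 5 SD, cut at about 64% in these data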;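 also: ratio is the fluorescence rise from min to max over baseline after thallium stimulus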
KCNK3 noninduced: thallium flux inhibition in non-induced cells, primary screen, counter-screen for KCNK3 inhibitor project, cell-based, non-induced KCNK3 line, FluxOR thallium, triplicate; shares compounds with KCNK3 block; non-induced KCNK3 parental cells; active compounds read low; thallium flux ratio (lower = more inhibition) at 10 µM; 2,400 tested, 40% active; AID 651747, 2012;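 active = thallium flux ratio, averaged over three wells, more than 5 SD below the buffer control mean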;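 also: host cells are CHO cells without KCNK3 induction; ratio is peak minus trough fluorescence over baseline then normalized to buffer controls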
* hit, by the source's call. Hits are enriched below; roughly 3.1% of the tested compounds scored in any of these assays.

Screening O=C(/C=C/Nc1ccccc1C(F)(F)F)c1ccco1 returned KCNQ1 inh inactive, KCNK9 inh -8.8*, KCNK3 block -9.1*, hERG rescue -1, KCNQ1 pot inactive, KCNK9 inh conf inactive, Kir21 sel inactive, KCNK9 uninduced inactive, KCNK3 inh conf 90* and KCNK3 noninduced inactive.
Oc1cc2c(cc1C(c1ccc(Cl)c(Cl)c1)N1CCCC1)OCO2 (centres undefined) was read as KCNQ1 inh inactive, KCNK9 inh -8.7*, KCNK3 block -12*, hERG rescue -19, KCNQ1 pot inactive, KCNK9 inh conf inactive, Kir21 sel inactive, KCNK9 uninduced 41%*, KCNK3 inh conf 136* and KCNK3 noninduced 0.15*.
Screening O=C(OCC(=O)N1CCN(C(=O)c2ccco2)CC1)c1cccc(S(=O)(=O)N2CCc3ccccc32)c1 returned KCNQ1 inh inactive, KCNK9 inh inactive, KCNK3 block inactive, hERG rescue -8 and KCNQ1 pot inactive.
Screening COc1cccc(-c2nn(C)c3sc(C(=O)NCc4ccc5c(c4)OCO5)cc23)c1 returned KCNQ1 inh inactive, KCNK9 inh -13*, KCNK3 block -11*, hERG rescue -18, KCNQ1 pot inactive, KCNK9 inh conf 58%*, Kir21 sel inactive, KCNK9 uninduced 24%*, KCNK3 inh conf 99* and KCNK3 noninduced inactive.
COc1ccccc1CNC(=O)C/C(C)=N/NC(=O)COc1ccc(C)cc1Br was read as KCNQ1 inh inactive, KCNK9 inh inactive, KCNK3 block inactive, hERG rescue -3 and KCNQ1 pot inactive.
`CCOC(=O)c1c(NC(=O)Cn2nc(C(F)F)cc2C(F)F)sc(C)c1C` gave KCNQ1 inh inactive, KCNK9 inh -10*, KCNK3 block -13*, hERG rescue -8, KCNQ1 pot inactive, KCNK9 inh conf 57%*, Kir21 sel inactive, KCNK9 uninduced 46%*, KCNK3 inh conf 107* and KCNK3 noninduced inactive.
`CC(C)C1OC(c2cccc(NC(=O)c3cccs3)c2)OCC1(C)C` (centres undefined) gave KCNQ1 inh inactive, KCNK9 inh -8.5*, KCNK3 block -9.5*, hERG rescue -17, KCNQ1 pot inactive, KCNK9 inh conf 50%*, Kir21 sel inactive, KCNK9 uninduced 44%*, KCNK3 inh conf 114* and KCNK3 noninduced 0.16*.
For COC(=O)COc1cc(OCC(=O)OC)c2c(C)c(Cl)c(=O)oc2c1 the results were KCNQ1 inh inactive, KCNK9 inh inactive, KCNK3 block inactive, hERG rescue -5 and KCNQ1 pot inactive.
CCN(CC)CCNC(=O)c1ccc(NC(=O)c2c(C)nn(-c3ccc(F)cc3)c2Cl)cc1 was read as KCNQ1 inh inactive, KCNK9 inh inactive, KCNK3 block inactive, hERG rescue -8 and KCNQ1 pot inactive.
c1ccc(-n2nnnc2SCCCSc2nc3ccccc3s2)cc1 was read as KCNQ1 inh inactive, KCNK9 inh -15*, KCNK3 block -9.9*, hERG rescue -13, KCNQ1 pot inactive, KCNK9 inh conf 62%*, Kir21 sel inactive, KCNK9 uninduced 46%*, KCNK3 inh conf 103* and KCNK3 noninduced inactive.
For CCOC(=O)c1nn(-c2cccc(OC)c2)c(-c2ccccc2)c1C(=O)c1ccccc1 the results were KCNQ1 inh inactive, KCNK9 inh -10*, KCNK3 block -9.3*, hERG rescue -7, KCNQ1 pot inactive, KCNK9 inh conf 50%*, Kir21 sel inactive, KCNK9 uninduced inactive, KCNK3 inh conf 113* and KCNK3 noninduced 0.14*.
Screening Cc1ccc(C)c(Nc2cc(C)nc(-c3ccccc3O)n2)c1 returned KCNQ1 inh inactive, KCNK9 inh -9.4*, KCNK3 block -11*, hERG rescue -4, KCNQ1 pot inactive, KCNK9 inh conf 49%*, Kir21 sel inactive, KCNK9 uninduced 40%*, KCNK3 inh conf 125* and KCNK3 noninduced 0.12*.
For CC(C)CN(CC(C)C)C1=N/C(=C\c2ccco2)C(=O)N1c1ccccc1 the results were KCNQ1 inh inactive, KCNK9 inh -9.8*, KCNK3 block -9.2*, hERG rescue -7, KCNQ1 pot inactive, KCNK9 inh conf 56%*, Kir21 sel inactive, KCNK9 uninduced 46%*, KCNK3 inh conf 125* and KCNK3 noninduced inactive.
Screening CCOC(=O)c1[nH]c2ccc(Cl)cc2c1NC(=O)/C=C/c1ccc2c(c1)OCO2 returned KCNQ1 inh inactive, KCNK9 inh inactive, KCNK3 block inactive, hERG rescue -10 and KCNQ1 pot inactive.
For CC(C)(C)n1nnnc1C(c1cccs1)N(Cc1ccccc1)Cc1ccco1 (centres undefined) the results were KCNQ1 inh 9*, KCNK9 inh -19*, KCNK3 block -12*, hERG rescue -18, KCNQ1 pot inactive, KCNK9 inh conf 66%*, Kir21 sel inactive, KCNK9 uninduced 46%*, KCNK3 inh conf 113* and KCNK3 noninduced 0.15*.
Screening COc1cc2c3nc4n(c(=O)c3n(CC(=O)NCC3CCCO3)c2cc1OC)CCS4 (centres undefined) returned KCNQ1 inh inactive, KCNK9 inh inactive, KCNK3 block inactive, hERG rescue -3 and KCNQ1 pot inactive.
For CCN(CC)CCCNC(=O)C1CCN(C(=O)c2oc3cc4sc(N(C)C)nc4cc3c2C)CC1 the results were KCNQ1 inh inactive, KCNK9 inh inactive, KCNK3 block inactive, hERG rescue 0 and KCNQ1 pot inactive.
